The source made the active and inactive calls. No cut-off for these calls is given here.
What was measured:
SH-SY5Y [1] = test: Cytotoxicity against human SH-SY5Y cells assessed as reduction in cell viability incubated for 24 hrs by MUH reagent based spectrophotometric analysis; type: functional
SH-SY5Y [2] = test: Cytotoxicity against human SH-SY5Y cells assessed as reduction in cell viability incubated for 48 hrs by MUH reagent based spectrophotometric analysis; type: functional
SH-SY5Y [3] = test: Cytotoxicity against human SH-SY5Y cells assessed as reduction in cell viability incubated for 72 hrs by MUH reagent based spectrophotometric analysis; type: functional
Summary of the method: (§1)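 SH-SY5Y in DMEM/10% FBS seeded 0.75 × 10⁴ cells/well, after 24 h treated with 0.1–100 μM for 24, 48 or 72 h. Washed, incubated with MUH 0.01 mg/mL in PBS 30 min at 37 °C in the dark; fluorescence ex 330/em 450 nm, normalized to untreated cells. IC50 by nonlinear regression, log(inhibitor) vs normalized response.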

SH-SY5Y [4] = test: Cytotoxicity against human SH-SY5Y cells assessed as cell viability at 100 uM incubated for 24 to 72 hrs by MUH reagent based spectrophotometric analysis; type: functional; details: time 24-72 hrs, read-out: Activity; summary of the method: as §1
Histone deacetylase 2 = Histone deacetylase 2 (Homo sapiens, UniProt Q92769); test: Inhibition of human recombinant HDAC2 using aminoluciferin-conjugated histone 4 derived acetylated lysine peptide as substrate incubated for 30 mins by bio-luminogenic assay
[5] = target: T1, Protein deacetylase HDAC6 (Homo sapiens, UniProt Q9UBN7); test: Inhibition of human recombinant HDAC6 using aminoluciferin-conjugated histone 4 derived acetylated lysine peptide as substrate incubated for 30 mins by bio-luminogenic assay
T1 sequence (Q9UBN7 whole entry): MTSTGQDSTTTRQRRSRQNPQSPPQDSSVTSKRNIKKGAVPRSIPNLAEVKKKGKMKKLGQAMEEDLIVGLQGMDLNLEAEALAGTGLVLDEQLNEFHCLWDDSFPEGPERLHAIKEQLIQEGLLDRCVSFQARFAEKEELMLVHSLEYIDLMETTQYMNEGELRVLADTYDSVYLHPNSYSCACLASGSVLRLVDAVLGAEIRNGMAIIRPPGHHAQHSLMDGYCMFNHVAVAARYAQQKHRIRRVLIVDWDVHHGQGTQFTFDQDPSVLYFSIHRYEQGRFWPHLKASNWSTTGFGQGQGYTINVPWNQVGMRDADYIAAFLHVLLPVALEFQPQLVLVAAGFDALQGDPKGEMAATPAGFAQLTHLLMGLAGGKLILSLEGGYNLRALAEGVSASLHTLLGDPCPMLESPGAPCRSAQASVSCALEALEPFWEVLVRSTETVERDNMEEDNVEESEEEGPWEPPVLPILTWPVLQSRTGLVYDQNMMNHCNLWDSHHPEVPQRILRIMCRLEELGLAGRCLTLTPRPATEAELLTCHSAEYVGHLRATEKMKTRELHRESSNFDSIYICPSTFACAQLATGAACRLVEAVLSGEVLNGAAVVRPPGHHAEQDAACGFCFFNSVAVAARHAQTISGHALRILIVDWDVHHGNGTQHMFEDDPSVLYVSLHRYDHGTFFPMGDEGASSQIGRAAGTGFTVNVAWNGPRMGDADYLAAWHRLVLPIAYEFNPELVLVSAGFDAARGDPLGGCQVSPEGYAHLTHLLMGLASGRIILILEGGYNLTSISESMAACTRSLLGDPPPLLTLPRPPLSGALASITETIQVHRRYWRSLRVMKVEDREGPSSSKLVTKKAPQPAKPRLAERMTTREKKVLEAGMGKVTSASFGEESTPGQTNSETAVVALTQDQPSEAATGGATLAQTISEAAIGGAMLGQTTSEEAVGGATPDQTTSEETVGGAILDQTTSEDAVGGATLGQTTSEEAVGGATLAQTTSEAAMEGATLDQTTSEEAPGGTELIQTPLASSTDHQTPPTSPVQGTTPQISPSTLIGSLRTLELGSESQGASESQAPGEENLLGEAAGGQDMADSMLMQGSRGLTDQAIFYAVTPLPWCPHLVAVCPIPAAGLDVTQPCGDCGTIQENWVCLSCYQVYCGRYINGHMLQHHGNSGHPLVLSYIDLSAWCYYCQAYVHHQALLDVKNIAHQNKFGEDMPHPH

SH-SY5Y [6] = test: Induction of oxidative stress in human SH-SY5Y cells assessed as increase in ROS production at 2 uM incubated for 24 hrs by DCFH-DA staining based fluorescence analysis; type: functional, cell-based
Summary of the method: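 SH-SY5Y plated 1 × 10⁴ cells/well, allowed 24 h to adhere, then given 2 μM compound or vehicle for 24 h. Cells PBS-washed and loaded with 10 μM DCFDA in DMEM for 30 min, washed again; fluorescence at ex 485/em 535 nm normalized to protein content (Lowry). n = 5; mean ± SD, triplicate.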

SH-SY5Y [7] = test: Antioxidant activity in human SH-SY5Y cells assessed as protection against […]-induced oxidative stress at 2 uM pretreated for 24 hrs followed by incubation with […] for 30 mins by DCFH-DA staining based fluorescence analysis; type: functional, cell-based; details: time 24.5 hrs
Summary of the method: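 SH-SY5Y seeded 1 × 10⁴ cells/well, adhered 24 h, exposed to 2 μM compound or vehicle for 24 h, then loaded with 10 μM DCFDA in DMEM for 30 min; stress induced afterwards with 100 μM TBH in PBS for 30 min. Fluorescence read at ex 485/em 535 nm, normalized to Lowry protein; n = 5, triplicate.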

[8] = target: Histone deacetylase (Homo sapiens) (UniProt Q13547+O15379+Q9UBN7+Q92769+Q9UQL6+Q8WUI4+Q9BY41+Q96DB2+P56524+Q9UKV0+Q969S8); test: Inhibition of HDAC in human SH-SY5Y cells assessed as hyperacetylation of histone H2/H3 at 5 uM incubated for 6 hrs by western blot analysis; type: cell-based
Summary of the method: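 SH-SY5Y seeded at 20 × 10⁴ cells/cm², after 48 h given 5 μM compound or vehicle for 6 h. Nuclei isolated, histones acid-extracted (0.4 N H2SO4, 4 °C 1 h), acetone-precipitated, run on 15% gel and blotted with anti-acetyl-lysine antibody, ECL detection; densitometry normalized to H1.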

SH-SY5Y [9] = test: Cytotoxicity against human SH-SY5Y cells assessed as reduction in cell viability pretreated with SFN followed by compound treatment by MUH reagent based spectrophotometric analysis; type: functional
SH-SY5Y [10] = test: Induction of apoptosis in human SH-SY5Y cells assessed as increase in PARP cleavage by measuring decrease in PARP protein expression at 10 uM incubated for 72 hrs by flow cytometry relative to control; type: functional; set-up: scale not given: the % may be the effect or the level left
Summary of the method: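 SH-SY5Y cells, cultured in DMEM with 10% FBS at 37 °C and 5% CO2, were treated for 72 h. Cells were fixed in 4% paraformaldehyde and permeabilized with 90% cold methanol. They were stained with anti-PARP (1:100) and then an Alexa Fluor 488 secondary (1:200). Mean fluorescence intensity was read by flow cytometry and expressed as fold change versus control cells.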

Histone deacetylase 2, sequence (Q92769 whole entry): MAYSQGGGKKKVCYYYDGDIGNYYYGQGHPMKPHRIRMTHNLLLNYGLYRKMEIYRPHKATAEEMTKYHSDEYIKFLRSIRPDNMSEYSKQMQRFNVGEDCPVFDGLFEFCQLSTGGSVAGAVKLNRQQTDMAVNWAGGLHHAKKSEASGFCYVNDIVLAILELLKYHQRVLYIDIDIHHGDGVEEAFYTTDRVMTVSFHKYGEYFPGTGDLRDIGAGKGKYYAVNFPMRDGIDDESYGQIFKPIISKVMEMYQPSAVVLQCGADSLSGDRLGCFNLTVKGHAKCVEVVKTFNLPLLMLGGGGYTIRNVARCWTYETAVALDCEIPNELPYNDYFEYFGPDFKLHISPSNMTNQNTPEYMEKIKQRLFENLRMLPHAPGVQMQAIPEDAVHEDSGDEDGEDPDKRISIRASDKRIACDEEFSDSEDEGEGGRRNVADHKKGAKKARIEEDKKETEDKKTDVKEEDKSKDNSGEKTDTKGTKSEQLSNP

| SMILES | IC50 (SH-SY5Y [1]) | IC50 (SH-SY5Y [2]) | IC50 (SH-SY5Y [3]) | viability at 100 µM (SH-SY5Y [4]) | IC50 (Histone deacetylase 2) | IC50 [5] | Activity (SH-SY5Y [6]) | Activity (SH-SY5Y [7]) | inhibition [8] | Activity (SH-SY5Y [9]) | Activity (SH-SY5Y [10]) |
| --- | --- | --- | --- | --- | --- | --- | --- | --- | --- | --- | --- |
| CC1=C(NCCCCNC(=O)CS)C(=O)c2ccccc2C1=O | > 100 µM | > 100 µM | > 100 µM | 70% | 25.2 µM | 30 µM | inactive | inactive | – | – | – |
| CC1=C(NCc2ccc(C(=O)Nc3ccccc3N)cc2)C(=O)c2ccccc2C1=O | 1.56 µM | 0.78 µM | 0.62 µM | – | 2.1 µM | 3.76 µM | Active | inactive | Active | Active | 56.81% |
